According to ChEMBL document CHEMBL4837219, “Chemical modification of NSC12 leads to a specific FGF-trap with antitumor activity in multiple myeloma” (Eur J Med Chem, 2021):
Active and inactive are the calls of the source. The rule behind the calls is not given here.

Columns and labels:
KMS-11 [1] = assay: Trapping activity at FGF in human KMS-11 cells assessed as inhibition of FGFR3 phosphorylation at 6 uM measured after 6 hrs by western blot analysis; type: cell-based
Method in brief: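 KMS-11 cells treated for 6 h with compound at 6.0 µM, then lysed in NP-40 buffer containing orthovanadate and protease inhibitors. Phospho-FGFR3 detected by western blot with anti-phospho-Y724 antibody, using β-actin or α-tubulin as loading control. Result expressed as % inhibition of FGFR3 phosphorylation by densitometry.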

KMS-11 [2] = assay: Antiproliferative activity against human KMS-11 cells assessed as reduction in cell viability incubated for 48 hrs by propidium iodide staining-based flow cytometric analysis; type: functional; settings: KMS-11, 48 h
Method in brief: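 KMS-11 cells (maintained in RPMI1640 with 10% heat-inactivated FBS and 2.0 mM glutamine) exposed to increasing concentrations of compound for 48 h. Viable PI-negative cells counted by flow cytometry using the analyzer's absolute counting function. IC50 is the concentration giving 50% inhibition of proliferation, taken as the mean of at least 2 experiments run in triplicate.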

[3] = Total plasma concentration in NOD-SCID mouse at 7.5 mg/kg, ip measured after 90 mins by HPLC/MS/MS analysis; type: ADME, organism-based
Method in brief: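 A single 7.5 mg/kg i.p. dose given to eight-week-old NOD/SCID mice (n = 4). Blood collected at 90 min. Plasma treated with acetonitrile containing internal standard (1:2) to precipitate protein, centrifuged, and the supernatant analyzed by C18 gradient HPLC-MS/MS in ESI-negative MRM mode. Calibration in spiked blank plasma, linear over 1–1000 nM, LOQ 1 nM. Values are mean ± SEM.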

KMS-11 [4] = assay: Antitumor activity against human KMS-11 cells xenografted in NOD-SCID mouse assessed as tumor growth inhibition at 7.5 mg/kg, ip administered every other day measured at day 17 post-tumor implantation by caliper analysis; type: functional, organism-based
Method in brief: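 Female NOD/SCID mice, six to eight weeks old, injected s.c. with 5 × 10^6 KMS-11 cells in PBS. Once tumors were palpable (10 days), mice were randomized and given 7.5 mg/kg i.p. every other day, with DMSO as vehicle control; n = 5 per group. Tumor volume from caliper measurements, V = (D × d²)/2. Tumors excised and weighed at day 17.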

[5] = biological target: T1, Estrogen receptor (Homo sapiens) (UniProt P03372); assay: Displacement of [3H]estradiol from human full length recombinant ERalpha expressed in baculovirus-infected Sf9 cells at 50 uM incubated for 120 mins by radiometric scintillation counting analysis
T1 sequence (whole entry): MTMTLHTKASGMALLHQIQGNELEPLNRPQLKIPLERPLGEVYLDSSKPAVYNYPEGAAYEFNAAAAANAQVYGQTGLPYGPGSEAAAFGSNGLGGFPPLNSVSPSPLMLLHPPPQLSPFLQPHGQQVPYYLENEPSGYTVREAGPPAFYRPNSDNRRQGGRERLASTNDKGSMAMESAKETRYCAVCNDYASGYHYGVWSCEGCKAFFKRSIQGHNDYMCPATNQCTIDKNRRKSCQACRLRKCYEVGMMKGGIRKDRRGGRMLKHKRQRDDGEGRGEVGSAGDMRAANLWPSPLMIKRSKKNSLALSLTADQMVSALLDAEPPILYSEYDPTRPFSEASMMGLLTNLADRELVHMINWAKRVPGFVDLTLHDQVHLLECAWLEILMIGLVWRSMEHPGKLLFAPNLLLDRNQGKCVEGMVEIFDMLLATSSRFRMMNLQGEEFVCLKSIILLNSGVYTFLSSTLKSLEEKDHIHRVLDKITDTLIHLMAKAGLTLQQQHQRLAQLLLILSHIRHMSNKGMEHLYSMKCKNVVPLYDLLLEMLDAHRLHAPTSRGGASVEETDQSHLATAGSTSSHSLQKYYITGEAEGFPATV
Method in brief: (§1)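 Radioligand competition binding to human ERα or ERβ, run as an outsourced panel assay. Readout is % inhibition of specific [3H]estradiol binding at 5.0 and 50 µM compound. Run in duplicate, and the mean of the duplicates is reported.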

[6] = biological target: Estrogen receptor beta (Homo sapiens) (UniProt Q92731); assay: Displacement of [3H]estradiol from human full length recombinant ERbeta expressed in baculovirus-infected Sf9 cells at 50 uM incubated for 120 mins by radiometric scintillation counting analysis; method in brief: as §1
[7] = biological target: T1, Estrogen receptor (Homo sapiens); assay: Displacement of [3H]estradiol from human full length recombinant ERalpha expressed in baculovirus-infected Sf9 cells at 5 uM incubated for 120 mins by radiometric scintillation counting analysis; method in brief: as §1
[8] = biological target: Estrogen receptor beta (Homo sapiens) (UniProt Q92731); assay: Displacement of [3H]estradiol from human full length recombinant ERbeta expressed in baculovirus-infected Sf9 cells at 5 uM incubated for 120 mins by radiometric scintillation counting analysis; method in brief: as §1
U-266 [9] = assay: Antiproliferative activity against human U-266 cells assessed as reduction in cell viability incubated for 48 hrs by propidium iodide staining-based flow cytometric analysis; type: functional; settings: U-266, 48 h
Method in brief: (§2)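 Myeloma cells kept at low passage in RPMI1640 with 10% heat-inactivated FBS and 2.0 mM glutamine, Mycoplasma-tested, authenticated. Exposed to increasing concentrations of test compound for 48 h. Viable cells counted as propidium iodide-negative by flow cytometry with absolute counts. IC50 = concentration halving proliferation; mean of at least 2 experiments in triplicate.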

U-266 [10] = assay: Trapping activity at FGF in human U-266 cells assessed as inhibition of FGFR3 phosphorylation at 6 uM measured after 6 hrs by westernblot analysis; type: cell-based
Method in brief: (§3)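 Cells cultured in RPMI1640 with 10% FBS and 2.0 mM glutamine, then treated 6 h with 6 µM compound. Washed in cold PBS and lysed in NP-40 buffer (20 mM Tris-HCl pH 8, 1 mM orthovanadate, protease inhibitors). Bradford used to normalize protein. Blots probed for phospho-FGFR3 (Y724), with β-actin or α-tubulin as loading control; percent inhibition read by densitometry.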

OPM-2 [11] = assay: Trapping activity at FGF in human OPM-2 cells assessed as inhibition of FGFR3 phosphorylation at 6 uM measured after 6 hrs by westernblot analysis; type: cell-based; method in brief: as §3
[12] = biological target: Fibroblast growth factor 2 (Homo sapiens, UniProt P09038); assay: Binding affinity to FGF2 (unknown origin) by sensor chip immobilization based surface plasmon resonance analysis
OPM-2 [13] = assay: Antiproliferative activity against human OPM-2 cells assessed as reduction in cell viability incubated for 48 hrs by propidium iodide staining-based flow cytometric analysis; type: functional; settings: OPM-2, 48 h; method in brief: as §2
RPMI-8226 [14] = assay: Antiproliferative activity against human RPMI-8226 cells assessed as reduction in cell viability incubated for 48 hrs by propidium iodide staining-based flow cytometric analysis; type: functional; settings: RPMI-8226, 48 h; method in brief: as §2
RPMI-8226 [15] = assay: Trapping activity at FGF in human RPMI-8226 cells assessed as inhibition of FGFR3 phosphorylation at 6 uM measured after 6 hrs by westernblot analysis; type: cell-based; method in brief: as §3

Estrogen receptor beta (Homo sapiens), sequence (Q92731 whole entry): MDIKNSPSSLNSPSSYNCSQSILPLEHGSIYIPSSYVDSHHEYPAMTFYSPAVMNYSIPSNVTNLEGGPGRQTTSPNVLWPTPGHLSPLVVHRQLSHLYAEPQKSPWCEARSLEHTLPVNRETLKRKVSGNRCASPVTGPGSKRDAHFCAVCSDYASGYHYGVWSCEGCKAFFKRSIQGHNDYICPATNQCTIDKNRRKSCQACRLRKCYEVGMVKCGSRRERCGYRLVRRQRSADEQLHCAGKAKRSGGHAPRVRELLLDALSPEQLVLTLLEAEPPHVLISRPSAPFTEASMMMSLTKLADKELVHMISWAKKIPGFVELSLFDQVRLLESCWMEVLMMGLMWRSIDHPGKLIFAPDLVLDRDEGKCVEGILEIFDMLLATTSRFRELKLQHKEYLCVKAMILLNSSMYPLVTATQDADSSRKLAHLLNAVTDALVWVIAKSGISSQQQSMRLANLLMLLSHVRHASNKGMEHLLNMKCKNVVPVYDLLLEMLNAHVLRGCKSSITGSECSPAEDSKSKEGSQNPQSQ
Fibroblast growth factor 2, sequence (P09038 143-288 limits assumed): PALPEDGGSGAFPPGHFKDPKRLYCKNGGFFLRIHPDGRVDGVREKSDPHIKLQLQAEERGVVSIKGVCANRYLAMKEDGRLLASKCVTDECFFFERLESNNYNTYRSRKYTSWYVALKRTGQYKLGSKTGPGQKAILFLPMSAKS

| Compound | inhibition (KMS-11 [1]) | further results |
| --- | --- | --- |
| C[C@]12CC[C@H](O)C[C@@H]1CC[C@@H]1[C@@H]2CC[C@]2(C)[C@@H]([C@H](O)CC(O)(C(F)(F)F)C(F)(F)F)CC[C@@H]12 | inactive |  |
| C[C@]12CC[C@H]3[C@@H](CC=C4C[C@@H](O)CC[C@@]43C)[C@@H]1CC[C@@H]2C(O)CC(O)c1ccccc1 (stereo in doubt; 11b) | 68% |  |
| C[C@]12CC[C@H](O)C[C@@H]1CC[C@@H]1[C@@H]2CC[C@]2(C)[C@@H]([C@@H](O)CC(O)(C(F)(F)F)C(F)(F)F)CC[C@@H]12 | 89% | IC50 (KMS-11 [2]): 2.9 µM |
| C[C@]12CC[C@H]3[C@@H](CC=C4C[C@@H](O)CC[C@@]43C)[C@@H]1CC[C@@H]2[C@@H](O)CC(=O)O | 41% |  |
| C[C@]12CC[C@H]3[C@@H](CC=C4C[C@@H](O)CC[C@@]43C)[C@@H]1CC[C@@H]2[C@H](O)CCO | inactive |  |
| C[C@]12CC[C@H]3[C@@H](CC=C4CC(=O)CC[C@@]43C)[C@@H]1CC[C@@H]2[C@H](O)CC(O)(C(F)(F)F)C(F)(F)F | 69% |  |
| C[C@]12CC[C@H]3[C@@H](CC=C4C/C(=N/O)CC[C@@]43C)[C@@H]1CC[C@@H]2[C@H](O)CC(O)(C(F)(F)F)C(F)(F)F | 58% |  |
| C[C@]12CC[C@H]3[C@@H](CC=C4C[C@@H](O)CC[C@@]43C)[C@@H]1CC[C@@H]2[C@@H](O)CC(N)=O | 17% |  |
| C[C@]12CC[C@H]3[C@@H](CC=C4CC(=NO)CC[C@@]43C)[C@@H]1CC[C@@H]2[C@@H](O)CC(O)(C(F)(F)F)C(F)(F)F | 51% |  |
| C[C@]12CC[C@H]3[C@@H](CC=C4C[C@@H](O)CC[C@@]43C)[C@@H]1CC[C@@H]2C(O)CC(O)c1ccccc1 (stereo in doubt; 11c) | 28% |  |
| C[C@]12CC[C@H]3[C@@H](CC=C4CC(=O)CC[C@@]43C)[C@@H]1CC[C@@H]2[C@@H](O)CC(O)(C(F)(F)F)C(F)(F)F | 91% | IC50 (KMS-11 [2]): 3.4 µM |
| C[C@]12CC[C@H]3[C@@H](CC=C4C[C@@H](O)CC[C@@]43C)[C@@H]1CC[C@@H]2C(O)CC(O)c1ccccn1 (stereo in doubt; 14b) | 34% |  |
| C[C@]12CC[C@H]3[C@@H](CC=C4C[C@@H](O)CC[C@@]43C)[C@@H]1CC[C@@H]2[C@H](O)CC(=O)O | 80% |  |
| C[C@]12CC[C@H]3[C@@H](CC=C4C[C@@H](O)CC[C@@]43C)[C@@H]1CC[C@@H]2[C@@H](O)CCO | 57% |  |
| C[C@]12CC[C@H]3[C@@H](CC=C4C[C@@H](O)CC[C@@]43C)[C@@H]1CC[C@@H]2[C@H](O)CC(O)(C(F)(F)F)C(F)(F)F | inactive | concentration at 1.5 h [3]: 93.1 nM |
| C[C@]12CC[C@H]3[C@@H](CC=C4C[C@@H](O)CC[C@@]43C)[C@@H]1CC[C@@H]2[C@H](O)CC(N)=O | 44% |  |
| CC(C)(O)C[C@H](O)[C@H]1CC[C@H]2[C@@H]3CC=C4C[C@@H](O)CC[C@]4(C)[C@H]3CC[C@]12C | 46% |  |
| C[C@]12CC[C@H]3[C@@H](CC=C4C/C(=N\O)CC[C@@]43C)[C@@H]1CC[C@@H]2[C@H](O)CC(O)(C(F)(F)F)C(F)(F)F | 80% |  |
| C[C@]12CC[C@H]3[C@@H](CC=C4C[C@@H](O)CC[C@@]43C)[C@@H]1CC[C@@H]2C(O)CC(O)c1ccccn1 (stereo in doubt; 14a) | 26% |  |
| C[C@]12CC[C@H]3[C@@H](CC=C4C[C@@H](OCCO)CC[C@@]43C)[C@@H]1CC[C@@H]2[C@H](O)CC(O)(C(F)(F)F)C(F)(F)F | 85% | IC50 (KMS-11 [2]): 7.7 µM |
| CC(C)(O)C[C@@H](O)[C@H]1CC[C@H]2[C@@H]3CC=C4C[C@@H](O)CC[C@]4(C)[C@H]3CC[C@]12C | 32% |  |
| C[C@]12CC[C@H]3[C@@H](CC=C4C[C@@H](OC(=O)CN)CC[C@@]43C)[C@@H]1CC[C@@H]2[C@@H](O)CC(O)(C(F)(F)F)C(F)(F)F | 93% | IC50 (KMS-11 [2]): 5.6 µM |
| C[C@]12CC[C@H]3[C@@H](CC=C4C[C@@H](O)CC[C@@]43C)[C@@H]1CC[C@@H]2[C@@H](O)CC(O)(C(F)(F)F)C(F)(F)F | 81% | Activity (KMS-11 [4]): Active; inhibition [5]: 83.3%; IC50 (KMS-11 [2]): 3.4 µM; inhibition [6]: 91.9%; inhibition [7]: 60.8%; inhibition [8]: 74.9%; concentration at 1.5 h [3]: 360 nM |
| C[C@]12CC[C@H]3[C@@H](CC=C4C[C@@H](O)CC[C@@]43C)[C@@H]1CC[C@@H]2C(O)CC(O)c1ccccc1 (stereo in doubt; 11a) | 49% |  |
| C[C@]12CCC(=O)C[C@@H]1CC[C@@H]1[C@@H]2CC[C@]2(C)[C@@H]([C@H](O)CC(O)(C(F)(F)F)C(F)(F)F)CC[C@@H]12 | 99% | IC50 (U-266 [9]): 5.4 µM; Activity (U-266 [10]): Active; Activity (KMS-11 [4]): Active; inhibition [5]: 0%; IC50 (KMS-11 [2]): 2.4 µM; Activity (OPM-2 [11]): Active; inhibition [6]: 17.6%; Kd [12]: 30.5 µM; inhibition [7]: 0%; IC50 (OPM-2 [13]): 6.6 µM; IC50 (RPMI-8226 [14]): 6.6 µM; inhibition [8]: 4.3%; Activity (RPMI-8226 [15]): Active; concentration at 1.5 h [3]: 525 nM |
| C[C@]12CC[C@H]3[C@@H](CC=C4C[C@@H](OCCO)CC[C@@]43C)[C@@H]1CC[C@@H]2[C@@H](O)CC(O)(C(F)(F)F)C(F)(F)F | 71% |  |
| C[C@]12CC[C@H]3[C@@H](CC=C4C[C@@H](O[C@@H]5O[C@H](CO)[C@@H](O)[C@H](O)[C@H]5O)CC[C@@]43C)[C@@H]1CC[C@@H]2[C@H](O)CC(O)(C(F)(F)F)C(F)(F)F | inactive |  |
| C[C@]12CCC(=O)C[C@@H]1CC[C@@H]1[C@@H]2CC[C@]2(C)[C@@H]([C@@H](O)CC(O)(C(F)(F)F)C(F)(F)F)CC[C@@H]12 | 82% |  |
| C[C@]12CC[C@H]3[C@@H](CC=C4C[C@@H](O[C@@H]5O[C@H](CO)[C@@H](O)[C@H](O)[C@H]5O)CC[C@@]43C)[C@@H]1CC[C@@H]2[C@@H](O)CC(O)(C(F)(F)F)C(F)(F)F | 100% | IC50 (KMS-11 [2]): 4 µM |
